Experimental data published in ChEMBL document CHEMBL4414560, “Goniolanceolatins A-H, Cytotoxic Bis-styryllactones from Goniothalamus lanceolatus” (J Nat Prod, 2019).

Key:
SW48 = assay: Cytotoxicity against human SW48 cells assessed as reduction in cell viability incubated fpr 72 hrs by celltiter-glo luminescent cell viability assay; type: functional, cell-based; settings: SW48, 72 h
Outline: (§1)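 Cell lines from ATCC, grown in RPMI-1640 with 10% FBS, 100 IU/mL penicillin and 100 μg/mL streptomycin at 37 °C, 5% CO2. Seeded for 24 h, then exposed to compound for 72 h. Viability read by CellTiter-Glo luminescence. IC50 is the concentration killing 50% of cells, reported as mean ± S.D. of at least three independent experiments. Cisplatin-treated cells served for validation.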

NCI-H23 = assay: Cytotoxicity against human NCI-H23 cells assessed as reduction in cell viability incubated fpr 72 hrs by celltiter-glo luminescent cell viability assay; type: functional, cell-based; settings: NCI-H23, 72 h
Outline: (§2)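 Lung cancer lines received as gifts from the National Cancer Institute, Selangor, Malaysia, incubated at 37 °C, 5% CO2. Cells plated for 24 h, then drug-exposed for 72 h. Luminescent CellTiter-Glo viability read-out. IC50 is the concentration killing 50% of cells, reported as mean ± S.D. from at least three independent experiments. Cisplatin-treated cells used for validation.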

CCD-841CoN = assay: Cytotoxicity against human CCD-841-CoN cells assessed as reduction in cell viability incubated fpr 72 hrs by celltiter-glo luminescent cell viability assay; type: cell-based
Outline: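 Noncancerous colorectal CCD 841 CoN cells kept in DMEM with 20% FBS, 100 IU/mL penicillin and 100 μg/mL streptomycin at 37 °C, 5% CO2. Plated 24 h, then treated 72 h. Viability by CellTiter-Glo luminescence. IC50 is the 50%-kill concentration, given as mean ± S.D. from at least three independent experiments. Cisplatin used for validation.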

NCI-H1299 = assay: Cytotoxicity against human NCI-H1299 cells assessed as reduction in cell viability incubated fpr 72 hrs by celltiter-glo luminescent cell viability assay; type: functional, cell-based; settings: NCI-H1299, 72 h; outline: as §2
Caco-2 = assay: Cytotoxicity against human Caco2 cells assessed as reduction in cell viability incubated fpr 72 hrs by celltiter-glo luminescent cell viability assay; type: functional, cell-based; settings: Caco-2, 72 h; outline: as §1
A549 = assay: Cytotoxicity against human A549 cells assessed as reduction in cell viability incubated fpr 72 hrs by celltiter-glo luminescent cell viability assay; type: functional, cell-based; settings: A549, 72 h; outline: as §1
Calu-1 = assay: Cytotoxicity against human Calu1 cells assessed as reduction in cell viability incubated fpr 72 hrs by celltiter-glo luminescent cell viability assay; type: functional, cell-based; settings: Calu-1, 72 h; outline: as §1
MRC5 = assay: Cytotoxicity against human MRC5 cells assessed as reduction in cell viability incubated fpr 72 hrs by celltiter-glo luminescent cell viability assay; type: cell-based; settings: MRC5, 72 h; outline: as §1
HCC 2998 = assay: Cytotoxicity against human HCC2998 cells assessed as reduction in cell viability incubated fpr 72 hrs by celltiter-glo luminescent cell viability assay; type: functional, cell-based; settings: HCC 2998, 72 h; outline: as §1
HCT-116 = assay: Cytotoxicity against human HCT116 cells assessed as reduction in cell viability incubated fpr 72 hrs by celltiter-glo luminescent cell viability assay; type: functional, cell-based; settings: HCT-116, 72 h; outline: as §1

SMILES	IC50 (SW48)	IC50 (NCI-H23)	IC50 (CCD-841CoN)	IC50 (NCI-H1299)	IC50 (Caco-2)	IC50 (A549)	IC50 (Calu-1)	IC50 (MRC5)	IC50 (HCC 2998)	IC50 (HCT-116)
O=C1C=CC[C@@H]([C@H](O)[C@H](O[C@@H](c2ccccc2)[C@@H](O)[C@@H]2CC=CC(=O)O2)c2ccccc2)O1	4.1 µM	3.2 µM	> 100 µM	7.1 µM	> 10 µM	7.8 µM	5.4 µM	> 100 µM	2.9 µM	5.9 µM
CC(=O)O[C@@H]([C@@H]1CC=CC(=O)O1)[C@H](O[C@@H](c1ccccc1)[C@@H](O)[C@@H]1CC=CC(=O)O1)c1ccccc1	4.1 µM	2.6 µM	> 100 µM	4.6 µM	7 µM	6.4 µM	2.2 µM	> 100 µM	> 10 µM	4.1 µM
O=C1C=CC[C@@H]([C@H](O)[C@@H](O[C@H]([C@@H]2CC=CC(=O)O2)[C@@H](O)c2ccccc2)c2ccccc2)O1	5.5 µM	5.2 µM	> 100 µM	9.5 µM	> 10 µM	> 10 µM	7.5 µM	> 100 µM	> 10 µM	8 µM
CC(=O)O[C@@H](c1ccccc1)[C@@H](O[C@@H]1[C@@H]2C[C@@H](CC(=O)O2)O[C@H]1c1ccccc1)[C@@H]1CC=CC(=O)O1	> 10 µM	9.3 µM	> 100 µM	> 10 µM	> 10 µM	> 10 µM	> 10 µM	> 100 µM	> 10 µM	9.5 µM
